Data: ChEMBL document CHEMBL1150832, “Phenylnaphthalene compounds from the subterranean part of Vitex rotundifolia and their antibacterial activity against methicillin-resistant Staphylococcus aureus” (2001)
In brackets after ≈: the same amount, converted by molar mass. Activity calls are given as the source filed them. No cut-off for these calls is given here.

Tests used:
[1] = tested on: Staphylococcus aureus; test: Antimicrobial activity against methicillin-sensitive Staphylococcus aureus ATCC 6538 at 100 ug after 20 hrs by agar plate diffusion assay; type: functional, organism-based
Outline: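 Agar disk diffusion. Cells were grown on Mueller-Hinton agar at 37 °C for 24 h, resuspended in Mueller-Hinton broth to 108 CFU/mL and incubated again. They were then diluted to 105 CFU/mL and used to inoculate Mueller-Hinton agar plates. 6 mm disks loaded with 100 µg compound were placed on the plates and incubated 20 h at 37 °C. Inhibition zones >10 mm were scored positive.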

[2] = tested on: Staphylococcus aureus; test: Antimicrobial activity against methicillin-resistant Staphylococcus aureus 0003 after 20 hrs by serial twofold dilution method; type: functional; details: Staphylococcus aureus, 0003, 20 h
Outline: (§1)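 Agar dilution MIC on Mueller-Hinton agar, following the Japanese Society for Antimicrobial Chemotherapy (1981) method. MRSA clinical isolates from Tokushima University Hospital were grown on Mueller-Hinton agar at 37 °C for 24 h, then resuspended in Mueller-Hinton broth. Suspensions of 1 × 10^6 CFU/mL were spotted with a replicating device. Plates were read after 20 h at 37 °C.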

[3] = tested on: Staphylococcus aureus; test: Antimicrobial activity against methicillin-resistant Staphylococcus aureus 0005 after 20 hrs by serial twofold dilution method; type: functional; details: Staphylococcus aureus, 0005, 20 h; outline: as §1
[4] = tested on: Staphylococcus aureus; test: Antimicrobial activity against methicillin-resistant Staphylococcus aureus 0013 after 20 hrs by serial twofold dilution method; type: functional; details: Staphylococcus aureus, 0013, 20 h; outline: as §1
[5] = tested on: Staphylococcus aureus; test: Antimicrobial activity against methicillin-resistant Staphylococcus aureus 0001 at 100 ug after 20 hrs by agar plate diffusion assay; type: functional, organism-based
Outline: (§2)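 Disk diffusion against MRSA clinical isolates from Tokushima University Hospital. Cells were grown on Mueller-Hinton agar at 37 °C for 24 h, resuspended in Mueller-Hinton broth, and diluted to 10^5 CFU/mL to seed Mueller-Hinton agar plates. 6 mm disks loaded with 100 µg compound were incubated 20 h at 37 °C. Inhibition zones over 10 mm in diameter were scored positive.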

[6] = tested on: Staphylococcus aureus; test: Antimicrobial activity against methicillin-resistant Staphylococcus aureus 0021 after 20 hrs by serial twofold dilution method; type: functional; details: Staphylococcus aureus, 0021, 20 h; outline: as §1
[7] = tested on: Staphylococcus aureus; test: Antimicrobial activity against methicillin-resistant Staphylococcus aureus 0012 after 20 hrs by serial twofold dilution method; type: functional; details: Staphylococcus aureus, 0012, 20 h; outline: as §1
[8] = tested on: Staphylococcus aureus; test: Antimicrobial activity against methicillin-resistant Staphylococcus aureus 0012 at 100 ug after 20 hrs by agar plate diffusion assay; type: functional, organism-based; outline: as §2
[9] = tested on: Staphylococcus aureus; test: Antimicrobial activity against methicillin-resistant Staphylococcus aureus 0003 at 100 ug after 20 hrs by agar plate diffusion assay; type: functional, organism-based; outline: as §2
[10] = tested on: Staphylococcus aureus; test: Antimicrobial activity against methicillin-resistant Staphylococcus aureus 0021 at 100 ug after 20 hrs by agar plate diffusion assay; type: functional, organism-based; outline: as §2
[11] = tested on: Staphylococcus aureus; test: Antimicrobial activity against methicillin-resistant Staphylococcus aureus 0018 after 20 hrs by serial twofold dilution method; type: functional; details: Staphylococcus aureus, 0018, 20 h; outline: as §1
[12] = tested on: Staphylococcus aureus; test: Antimicrobial activity against methicillin-resistant Staphylococcus aureus 0001 after 20 hrs by serial twofold dilution method; type: functional; details: Staphylococcus aureus, 0001, 20 h; outline: as §1
[13] = tested on: Staphylococcus aureus; test: Antimicrobial activity against methicillin-resistant Staphylococcus aureus 0019 at 100 ug after 20 hrs by agar plate diffusion assay; type: functional, organism-based; outline: as §2
[14] = tested on: Staphylococcus aureus; test: Antimicrobial activity against methicillin-resistant Staphylococcus aureus 0006 at 100 ug after 20 hrs by agar plate diffusion assay; type: functional, organism-based; outline: as §2
[15] = tested on: Staphylococcus aureus; test: Antimicrobial activity against methicillin-resistant Staphylococcus aureus 0019 after 20 hrs by serial twofold dilution method; type: functional; details: Staphylococcus aureus, 0019, 20 h; outline: as §1
[16] = tested on: Staphylococcus aureus; test: Antimicrobial activity against methicillin-resistant Staphylococcus aureus 0007 after 20 hrs by serial twofold dilution method; type: functional; details: Staphylococcus aureus, 0007, 20 h; outline: as §1
[17] = tested on: Staphylococcus aureus; test: Antimicrobial activity against methicillin-resistant Staphylococcus aureus 0020 at 100 ug after 20 hrs by agar plate diffusion assay; type: functional, organism-based; outline: as §2
[18] = tested on: Staphylococcus aureus; test: Antimicrobial activity against methicillin-resistant Staphylococcus aureus 0020 after 20 hrs by serial twofold dilution method; type: functional; details: Staphylococcus aureus, 0020, 20 h; outline: as §1
[19] = tested on: Staphylococcus aureus; test: Antimicrobial activity against methicillin-resistant Staphylococcus aureus 0002 at 100 ug after 20 hrs by agar plate diffusion assay; type: functional, organism-based; outline: as §2
[20] = tested on: Staphylococcus aureus; test: Antimicrobial activity against methicillin-resistant Staphylococcus aureus 0022 at 100 ug after 20 hrs by agar plate diffusion assay; type: functional, organism-based; outline: as §2
[21] = tested on: Staphylococcus aureus; test: Antimicrobial activity against methicillin-resistant Staphylococcus aureus 0017 at 100 ug after 20 hrs by agar plate diffusion assay; type: functional, organism-based; outline: as §2
[22] = tested on: Staphylococcus aureus; test: Antimicrobial activity against methicillin-resistant Staphylococcus aureus 0008 after 20 hrs by serial twofold dilution method; type: functional; details: Staphylococcus aureus, 0008, 20 h; outline: as §1
[23] = tested on: Staphylococcus aureus; test: Antimicrobial activity against methicillin-resistant Staphylococcus aureus 0008 at 100 ug after 20 hrs by agar plate diffusion assay; type: functional, organism-based; outline: as §2
[24] = tested on: Staphylococcus aureus; test: Antimicrobial activity against methicillin-resistant Staphylococcus aureus 0004 at 100 ug after 20 hrs by agar plate diffusion assay; type: functional, organism-based; outline: as §2
[25] = tested on: Staphylococcus aureus; test: Antimicrobial activity against methicillin-resistant Staphylococcus aureus 0016 after 20 hrs by serial twofold dilution method; type: functional; details: Staphylococcus aureus, 0016, 20 h; outline: as §1
[26] = tested on: Staphylococcus aureus; test: Antimicrobial activity against methicillin-resistant Staphylococcus aureus 0013 at 100 ug after 20 hrs by agar plate diffusion assay; type: functional, organism-based; outline: as §2
[27] = tested on: Staphylococcus aureus; test: Antimicrobial activity against methicillin-resistant Staphylococcus aureus 0018 at 100 ug after 20 hrs by agar plate diffusion assay; type: functional, organism-based; outline: as §2
[28] = tested on: Staphylococcus aureus; test: Antimicrobial activity against methicillin-resistant Staphylococcus aureus 0005 at 100 ug after 20 hrs by agar plate diffusion assay; type: functional, organism-based; outline: as §2
[29] = tested on: Staphylococcus aureus; test: Antimicrobial activity against methicillin-resistant Staphylococcus aureus 0016 at 100 ug after 20 hrs by agar plate diffusion assay; type: functional, organism-based; outline: as §2
[30] = tested on: Staphylococcus aureus; test: Antimicrobial activity against methicillin-resistant Staphylococcus aureus 0007 at 100 ug after 20 hrs by agar plate diffusion assay; type: functional, organism-based; outline: as §2
[31] = tested on: Staphylococcus aureus; test: Antimicrobial activity against methicillin-resistant Staphylococcus aureus 0002 after 20 hrs by serial twofold dilution method; type: functional; details: Staphylococcus aureus, 0002, 20 h; outline: as §1
[32] = tested on: Staphylococcus aureus; test: Antimicrobial activity against methicillin-resistant Staphylococcus aureus 0022 after 20 hrs by serial twofold dilution method; type: functional; details: Staphylococcus aureus, 0022, 20 h; outline: as §1
[33] = tested on: Staphylococcus aureus; test: Antimicrobial activity against methicillin-resistant Staphylococcus aureus 0009 after 20 hrs by serial twofold dilution method; type: functional; details: Staphylococcus aureus, 0009, 20 h; outline: as §1
[34] = tested on: Staphylococcus aureus; test: Antimicrobial activity against methicillin-resistant Staphylococcus aureus 0009 at 100 ug after 20 hrs by agar plate diffusion assay; type: functional, organism-based; outline: as §2
[35] = tested on: Staphylococcus aureus; test: Antimicrobial activity against methicillin-resistant Staphylococcus aureus 0006 after 20 hrs by serial twofold dilution method; type: functional; details: Staphylococcus aureus, 0006, 20 h; outline: as §1
[36] = tested on: Staphylococcus aureus; test: Antimicrobial activity against methicillin-resistant Staphylococcus aureus 0004 after 20 hrs by serial twofold dilution method; type: functional; details: Staphylococcus aureus, 0004, 20 h; outline: as §1
[37] = tested on: Staphylococcus aureus; test: Antimicrobial activity against methicillin-resistant Staphylococcus aureus 0017 after 20 hrs by serial twofold dilution method; type: functional; details: Staphylococcus aureus, 0017, 20 h; outline: as §1

Row | Structure (SMILES) | Activity [1] | MIC [2] [µg/mL] | MIC [3] [µg/mL] | MIC [4] [µg/mL] | Activity [5] | MIC [6] [µg/mL] | MIC [7] [µg/mL] | MIC [11] [µg/mL] | MIC [12] [µg/mL] | MIC [15] [µg/mL] | MIC [16] [µg/mL] | MIC [18] [µg/mL] | MIC [22] [µg/mL] | MIC [25] [µg/mL] | MIC [31] [µg/mL] | MIC [32] [µg/mL] | MIC [33] [µg/mL] | MIC [35] [µg/mL] | MIC [36] [µg/mL] | MIC [37] [µg/mL] | further results
1 | COc1ccc(-c2c(O)c(C=O)cc3ccc(O)c(OC)c23)cc1OC | inactive |  |  |  |  |  |  |  |  |  |  |  |  |  |  |  |  |  |  |  | 
2 | COc1cc2cc3c(c(-c4ccc(OC)c(OC)c4)c2cc1O)COC3=O | inactive |  |  |  |  |  |  |  |  |  |  |  |  |  |  |  |  |  |  |  | 
3 | COc1ccc(-c2cc(C=O)cc3ccc(O)c(OC)c23)cc1OC | inactive |  |  |  |  |  |  |  |  |  |  |  |  |  |  |  |  |  |  |  | 
4 | COc1cc(C[C@@H](CO)[C@H](CO)Cc2ccc(O)c(OC)c2)ccc1O | inactive |  |  |  |  |  |  |  |  |  |  |  |  |  |  |  |  |  |  |  | 
5 | COc1ccc(-c2c3c(cc4ccc(O)c(OC)c24)C(=O)OC3)cc1OC | inactive |  |  |  |  |  |  |  |  |  |  |  |  |  |  |  |  |  |  |  | 
6 | COc1cc2c(cc1OC)-c1c(c(C=O)cc3ccc(O)c(OC)c13)C2=O [VITROFOLAL D] | inactive | 32 (≈ 87.8 µM) | 16 (≈ 43.9 µM) | > 64 | Active | > 64 | > 64 | > 64 | > 64 | > 64 | 16 (≈ 43.9 µM) | 16 (≈ 43.9 µM) | 16 (≈ 43.9 µM) | 16 (≈ 43.9 µM) | 16 (≈ 43.9 µM) | > 64 | > 64 | 16 (≈ 43.9 µM) | > 64 | > 64 | Activity [8]: Active; Activity [9]: Active; Activity [10]: Active; Activity [13]: Active; Activity [14]: Active; Activity [17]: Active; Activity [19]: Active; Activity [20]: Active; Activity [21]: Active; Activity [23]: Active; Activity [24]: Active; Activity [26]: Active; Activity [27]: Active; Activity [28]: Active; Activity [29]: Active; Activity [30]: Active; Activity [34]: Active
7 | COc1cc(-c2c(O)c(C=O)cc3cc(OC)c(O)cc23)ccc1O | inactive |  |  |  |  |  |  |  |  |  |  |  |  |  |  |  |  |  |  |  | 
8 | COc1cc(-c2cc(C=O)cc3cc(OC)c(O)cc23)ccc1O [VITROFOLAL E] | inactive | > 64 | > 64 | > 64 |  | > 64 | > 64 | > 64 | > 64 | > 64 | > 64 | 64 (≈ 197 µM) | > 64 | > 64 | > 64 | > 64 | > 64 | > 64 | > 64 | > 64 | 
9 | COc1cc2c(cc1OC)C(O)c1c(C=O)cc3ccc(O)c(OC)c3c1-2 (stereo unspecified) [VITROFOLAL C] | inactive | > 64 | 64 (≈ 175 µM) | > 64 | Active | > 64 | > 64 | > 64 | > 64 | > 64 | 64 (≈ 175 µM) | 64 (≈ 175 µM) | 64 (≈ 175 µM) | 64 (≈ 175 µM) | 64 (≈ 175 µM) | > 64 | > 64 | 64 (≈ 175 µM) | > 64 | > 64 | Activity [8]: Active; Activity [9]: Active; Activity [10]: Active; Activity [13]: Active; Activity [14]: Active; Activity [17]: Active; Activity [19]: Active; Activity [20]: Active; Activity [21]: Active; Activity [23]: Active; Activity [24]: Active; Activity [26]: Active; Activity [27]: Active; Activity [28]: Active; Activity [29]: Active; Activity [30]: Active; Activity [34]: Active
10 | COc1cc(-c2c3c(cc4cc(OC)c(O)cc24)C(=O)OC3)ccc1O [DETETRAHYDROCONIDENDRIN] | inactive | 8 (≈ 22.7 µM) | 8 (≈ 22.7 µM) | > 64 | Active | > 64 | > 64 | > 64 | > 64 | > 64 | 16 (≈ 45.4 µM) | 4 (≈ 11.4 µM) | 8 (≈ 22.7 µM) | 16 (≈ 45.4 µM) | 8 (≈ 22.7 µM) | > 64 | > 64 | 8 (≈ 22.7 µM) | > 64 | > 64 | Activity [8]: Active; Activity [9]: Active; Activity [10]: Active; Activity [13]: Active; Activity [14]: Active; Activity [17]: Active; Activity [19]: Active; Activity [20]: Active; Activity [21]: Active; Activity [23]: Active; Activity [24]: Active; Activity [26]: Active; Activity [27]: Active; Activity [28]: Active; Activity [29]: Active; Activity [30]: Active; Activity [34]: Active
